Laboratory results published in the RNAGym collection of RNA variant scans (doi:10.1126/science.aae0568).
Fewer inactive variants are shown than the library holds.

B1: tRNA (parent)
chain: GUUCCGUUGGCGUAAUGGUAACGCGUCUCCCUCCUAAGGAGAAGACUGCGGGUUCGAGUCCCGUACGGAACG

Variants of: B1
Assay: yeast fitness relative to wild type (ratio to wild type); higher = fitter; tRNA-Arg(CCU), competitive growth, 37 C, YPD
How it was run: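 For this measurement, the tRNA-Arg(CCU) gene was varied by chemical synthesis at a 3% per-site mutation rate across 69 sites, and each variant was placed at the native genomic locus in Saccharomyces cerevisiae. The pooled strains went through a 24-hour competition in YPD at 37°C in six parallel replicates, with amplicons from start and end populations read by 100-nucleotide paired-end sequencing. Darwinian fitness relative to wild type followed from the change in each genotype's frequency. Genotypes needed ≥ 100 starting reads, and estimates < 0.5 were set to 0.5.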

Going from A20G G39C G48A to A20G C60U C66U, the yeast fitness falls from 0.924 to no more than 0.5.

A20U G23A A57C and A20G C60G A69C cannot be ordered by yeast fitness: no more than 0.5 for the first, no more than 0.5 for the second.

A20U C29G G38C G39A A43C C60G A65C and A20U C30G C33U G58C cannot be ordered by yeast fitness: no more than 0.5 for the first, no more than 0.5 for the second.

Compared with A20G C62A, A20G C62G is higher in yeast fitness: 0.715 for the first, 0.804 for the second.

First: A20U C30G A69C
Second: A20G G50C C61U
The yeast fitness of the first is higher: 0.597 for the first, no more than 0.5 for the second.

Going from A20U C62G G63C to A20U C22A U32G, the yeast fitness falls from 0.601 to no more than 0.5.

Going from A20U C66U to A20U A43C G48A C62U, the yeast fitness falls from 0.8 to 0.787.

A20U C34A G41C G56C and A20U C30A G58C G68A cannot be ordered by yeast fitness: no more than 0.5 for the first, no more than 0.5 for the second.

A20U C27G C29U C62G and A20G U35A U54G cannot be ordered by yeast fitness: no more than 0.5 for the first, no more than 0.5 for the second.

First: A20G G56U
Second: A20G G56A
The yeast fitness of the first is lower: 0.804 for the first, 1.01 for the second.

A20U A57U A65C A70G and A20U C30G G63A cannot be ordered by yeast fitness: no more than 0.5 for the first, no more than 0.5 for the second.

Going from A20G G50C to A20G G50U, the yeast fitness rises from 0.636 to 0.831.

A20U G23A C34A A36U and A20U C33A C55U C61A cannot be ordered by yeast fitness: no more than 0.5 for the first, no more than 0.5 for the second.

Going from A20G U28C to A20U C49A G52A C61U, the yeast fitness falls from 0.934 to no more than 0.5.

First: A20G C61U
Second: A20G C61G
The yeast fitness of the first is higher: 0.964 for the first, 0.617 for the second.

Going from A20G U35C G50C to A20G C66U, the yeast fitness rises from no more than 0.5 to 0.857.

Compared with A20G C66G, A20U C29U C62A is lower in yeast fitness: 0.809 for the first, 0.543 for the second.

Going from A20G G25C G51C to A20U A36U G44A G51C G52A, the yeast fitness falls from 0.658 to no more than 0.5.

Going from A20U A45G C46U C66U to A20U C49U G67A, the yeast fitness falls from 0.626 to 0.585.

Compared with A20G U26C A42U, A20G G25C U35C G58C is lower in yeast fitness: 0.715 for the first, no more than 0.5 for the second.

Compared with A20G G25A C34A G50C, A20U C29A C30U A36U is lower in yeast fitness: 0.578 for the first, no more than 0.5 for the second.

A20U C24U A42U C46A G56A G67A and A20G U28A U53A cannot be ordered by yeast fitness: no more than 0.5 for the first, no more than 0.5 for the second.

Compared with A20U A42G, A20U A42U is lower in yeast fitness: 0.797 for the first, 0.742 for the second.

First: A20G U47G G68U
Second: A20U G25A G63A
The yeast fitness of the first is lower: no more than 0.5 for the first, 0.716 for the second.

A20G G48A C49G U59A and A20G U28A A40G cannot be ordered by yeast fitness: no more than 0.5 for the first, no more than 0.5 for the second.

Compared with A20G G25A C55A, A20G U54A is higher in yeast fitness: no more than 0.5 for the first, 0.681 for the second.

Compared with A20G U54G, A20G G23A U26G is lower in yeast fitness: 0.524 for the first, no more than 0.5 for the second.

A20U C34G A36C C55U A65U and A20U C30U G39C A45G G68A A69C cannot be ordered by yeast fitness: no more than 0.5 for the first, no more than 0.5 for the second.

A20U A43U G48C C60G and A20G G25C U47A G56C U59C cannot be ordered by yeast fitness: no more than 0.5 for the first, no more than 0.5 for the second.

Going from A20U A40G U64A to A20G U26A, the yeast fitness rises from 0.508 to 0.884.

First: A20U A43G A65C
Second: A20U A36G G38A A40U
The yeast fitness of the first is lower: no more than 0.5 for the first, 0.501 for the second.

Going from A20U C29A C30A U53G C62A to A20G U59G A69C, the yeast fitness falls from 0.545 to 0.526.

First: A20U A36G C55G G56A
Second: A20U A36G C55G A65U
The yeast fitness of the first is lower: no more than 0.5 for the first, 0.52 for the second.

Compared with A20U C46U A69C, A20G G48A A70G is higher in yeast fitness: 0.744 for the first, 0.803 for the second.

A20U C34G G48C G67A G68C and A20U G39C C55G cannot be ordered by yeast fitness: no more than 0.5 for the first, no more than 0.5 for the second.

First: A20G G39A
Second: A20G G39C
The yeast fitness of the first is higher: 0.955 for the first, 0.829 for the second.

Going from A20G G23C C31U C46G A70U to A20G G50A A57U, the yeast fitness falls from 0.57 to 0.542.

Going from A20U G38A C49A C60G to A20U G25A C66U, the yeast fitness rises from no more than 0.5 to 0.761.

First: A20U C29A C30U A36U A70C
Second: A20U A40G G50A
The yeast fitness of the first is higher: 0.594 for the first, no more than 0.5 for the second.

A20G G25A C33U G39A A57G U59C and A20U C29G C49G cannot be ordered by yeast fitness: no more than 0.5 for the first, 0.5 for the second.

First: A20U A21C C31A
Second: A20U A65U A69U
The yeast fitness of the first is lower: no more than 0.5 for the first, 0.722 for the second.

Compared with A20U G39A G51A U54G A65C A70C, A20U C22G G23A A43U G48A is lower in yeast fitness: 0.554 for the first, no more than 0.5 for the second.

A20U A42C G56A and A20U C29U C30G C34A U35A C66A cannot be ordered by yeast fitness: no more than 0.5 for the first, no more than 0.5 for the second.

A20U G23C A45U G58A A70C and A20U G25C U47A C60G cannot be ordered by yeast fitness: no more than 0.5 for the first, no more than 0.5 for the second.

Compared with A20U A45C A65G, A20U A45U C62A A70C is lower in yeast fitness: 0.576 for the first, 0.505 for the second.

First: A20U C34G G38C G50C C60A A70C
Second: A20U A40C
The yeast fitness of the first is lower: no more than 0.5 for the first, 0.712 for the second.

Going from A20U A40U to A20U C31G U32G, the yeast fitness falls from 0.654 to 0.531.

Going from A20U C33U G38C A40U G44C G51C C60U to A20G G58U, the yeast fitness rises from 0.558 to 0.781.

Compared with A20G G58A, A20G G44C is lower in yeast fitness: 0.97 for the first, 0.929 for the second.

First: A20U C29G A45G A69U
Second: A20U C24A A40C G50C C66U
The yeast fitness of the first is higher: 0.525 for the first, no more than 0.5 for the second.

A20G G23A C24G C60G and A20U C30G C33U C55A cannot be ordered by yeast fitness: no more than 0.5 for the first, no more than 0.5 for the second.

Going from A20G U35A A40C G52A C60A C61G to A20G G50C C60G, the yeast fitness rises from 0.6 to 0.634.

Compared with A20U C22A C61A C62G, A20G U28A C31U U54A is higher in yeast fitness: no more than 0.5 for the first, 0.613 for the second.

Going from A20U A37C to A20U C34G A37G, the yeast fitness falls from 0.723 to no more than 0.5.

Going from A20U C34A G58A to A20U A21G C31U, the yeast fitness rises from no more than 0.5 to 0.609.

A20U A36G C49U A70U and A20G G38C C66A cannot be ordered by yeast fitness: no more than 0.5 for the first, no more than 0.5 for the second.

Going from A20U C22U A42G to A20G G63C, the yeast fitness rises from no more than 0.5 to 0.837.

Compared with A20G G63A, A20U C31G G38A C61A G63A is lower in yeast fitness: 0.903 for the first, no more than 0.5 for the second.

A20U C34U G51C C60U and A20U C29U A37U cannot be ordered by yeast fitness: no more than 0.5 for the first, no more than 0.5 for the second.

Going from A20U C29U G41C G44A A57U to A20G G38A U47C, the yeast fitness falls from 0.805 to 0.685.

A20U A21U C31G C55A G68U and A20U C60G G67A cannot be ordered by yeast fitness: no more than 0.5 for the first, no more than 0.5 for the second.

Going from A20U C34A U59A to A20G U32C A57G, the yeast fitness rises from 0.538 to 0.724.

Going from A20U C34G A42G A43U G67A to A20G U28C A40C, the yeast fitness rises from no more than 0.5 to 0.634.

First: A20G U28C A40U
Second: A20U G25A C60A A65U A70G
The yeast fitness of the first is higher: 1.04 for the first, no more than 0.5 for the second.

Compared with A20U C29G C49G U54C G63C, A20U G38A G67C is lower in yeast fitness: 0.535 for the first, no more than 0.5 for the second.

Going from A20G U53A to A20G U53G, the yeast fitness falls from 0.692 to 0.571.

Going from A20U C31A A69C to A20U A36G A37G C55G, the yeast fitness falls from 0.624 to 0.546.

Compared with A20U C34U A40U, A20U G38A A70G is higher in yeast fitness: no more than 0.5 for the first, 0.516 for the second.

First: A20U C30A G67U
Second: A20G G52A
The yeast fitness of the first is lower: 0.527 for the first, 0.664 for the second.

First: A20G U32A
Second: A20U A43U
The yeast fitness of the first is lower: 0.719 for the first, 0.905 for the second.

Going from A20U A43C to A20U A43G, the yeast fitness rises from 0.775 to 0.978.

A20U A42C C60A and A20U C22U C46U A57G cannot be ordered by yeast fitness: no more than 0.5 for the first, no more than 0.5 for the second.

Compared with A20U C30U, A20G G23A G38C G63A C66A is lower in yeast fitness: 0.783 for the first, no more than 0.5 for the second.

Compared with A20U C24U A42U C46A C55U C61G A69C, A20U C27G C34A C46G C55A is lower in yeast fitness: 0.59 for the first, no more than 0.5 for the second.

Compared with A20U G38A, A20U G38C is higher in yeast fitness: 0.69 for the first, 0.775 for the second.

Compared with A20U G23A G56A A69C, A20U G23A C61U is higher in yeast fitness: no more than 0.5 for the first, 0.561 for the second.

Going from A20G U28G A69U to A20U A40G G44C G58C, the yeast fitness rises from no more than 0.5 to 0.574.

Going from A20U C29U C49G C55A to A20U C22U C34A U64C, the yeast fitness falls from 0.522 to no more than 0.5.

Compared with A20G U26C A37C G68A, A20G U32C G67C is higher in yeast fitness: no more than 0.5 for the first, 0.735 for the second.

First: A20U C46U C60A
Second: A20G U64C C66G
The yeast fitness of the first is higher: 0.566 for the first, no more than 0.5 for the second.

First: A20U C55U
Second: A20U C55G
The yeast fitness of the first is higher: 0.76 for the first, 0.669 for the second.

Compared with A20U G25A A69C, A20U C22G C60G C66G is lower in yeast fitness: 0.963 for the first, no more than 0.5 for the second.

First: A20U A36C A43U
Second: A20G U28A A69C
The yeast fitness of the first is higher: 0.641 for the first, no more than 0.5 for the second.

With A20G U32C U47A the yeast fitness was 0.626.
